MT1-MMP act inh: inhibitors of human MT1-MMP activation; HT1080 RFP-PRO-GFP cells, GFP/RFP ratio fluorescence, overnight; percent of plate control window, DMSO zero; GFP/RFP ratio change, % at 20 µM; 360,000 tested, 0.061% active; AID 651647;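 active = GFP/RFP ratio change of at least 30% with cell ATP level not reduced by more than half and red fluorescence within 50% of control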
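Assay system: HT1080 RFP-PRO-GFP cells | Dosing: 20 µM single dose, 1% DMSO | Incubation: Cells overnight before dosing, compound overnight, 37 °C, 5% CO2 | Evaluation: GFP/RFP fluorescence ratio | Control set: DMSO-only wells and HT1080 RFP-L50D-GFP cell wells as references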
E coli Lon inh: inhibitors of E. coli Lon protease; P0A9M0; purified E. coli Lon protease, fluorescence polarization; inhibition, % at 7.94 µM; 360,000 tested, 0.42% active; in the data active = inhibition above about 13%, passing the limit was not always enough;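 note: 0% = enzyme with probe and DMSO and 100% = no enzyme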
SKN-1 inh: blocks SKN-1 activity in C. elegans; 360,000 tested, 0.49% active; inhibition, % at 21.8 µM; C. elegans VP596 Pgst-4::GFP/RFP ratio, acrylamide-induced, 24 h; AID 624304;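 active = interference check ratio from 0.5 to 1.5 plus GFP to RFP signal ratio inhibition reaching or exceeding a fixed threshold, cut at about 30% in these data, passing the limit was not always enough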
Tb MetRS inh: blocks T. brucei methionyl-tRNA synthetase activity. inhibition, % at 11.9 µM. purified T. brucei MetRS, ATP depletion, Kinase-Glo luminescence. AID 624268. 360,000 tested, 0.4% active;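 active = inhibition above a per-plate cutoff of the control wells' mean inhibition plus 3 SD, cut at about 5.5% in these data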;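 note: 0% = DMSO wells median and 100% = median of wells with control inhibitor compound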
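Material – parasite MetRS enzyme · Medium – HEPES-MgCl2-KCl buffer plus DTT, spermine, BSA, pyrophosphatase · Reagent – ATP, methionine and E. coli bulk tRNA substrates · Times – 15 min enzyme-compound preincubation, 2 h reaction, 10 min detection, 25 °C · Measured by – luminescence of leftover ATP · Evaluation – percent inhibition relative to median high and low control wells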
iPSC survival up: enhancers of human iPSC single-cell survival | hiPSC single-cell survival, ATPlite luminescence; 100% = ROCK inhibitor wells, 0% = DMSO | survival enhancement, % at 20 µM | 360,000 tested, 0.044% active | AID 602274; in the data active = survival enhancement above about 18%;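 note: cells exposed to compounds for 16 hours before the ATP read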
PREPL inh: inhibits the human prolyl oligopeptidase-like enzyme. AID 2751. Q4J6C6. inhibition, % at 5.96 µM. recombinant PREPL, fluorescence polarization activity-based probe. 320,000 tested, 0.68% active; in the data active = inhibition above about 43%;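 note: 0% = enzyme with DMSO and 100% = wells lacking enzyme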
Target sequence (Q4J6C6 whole entry, looked up): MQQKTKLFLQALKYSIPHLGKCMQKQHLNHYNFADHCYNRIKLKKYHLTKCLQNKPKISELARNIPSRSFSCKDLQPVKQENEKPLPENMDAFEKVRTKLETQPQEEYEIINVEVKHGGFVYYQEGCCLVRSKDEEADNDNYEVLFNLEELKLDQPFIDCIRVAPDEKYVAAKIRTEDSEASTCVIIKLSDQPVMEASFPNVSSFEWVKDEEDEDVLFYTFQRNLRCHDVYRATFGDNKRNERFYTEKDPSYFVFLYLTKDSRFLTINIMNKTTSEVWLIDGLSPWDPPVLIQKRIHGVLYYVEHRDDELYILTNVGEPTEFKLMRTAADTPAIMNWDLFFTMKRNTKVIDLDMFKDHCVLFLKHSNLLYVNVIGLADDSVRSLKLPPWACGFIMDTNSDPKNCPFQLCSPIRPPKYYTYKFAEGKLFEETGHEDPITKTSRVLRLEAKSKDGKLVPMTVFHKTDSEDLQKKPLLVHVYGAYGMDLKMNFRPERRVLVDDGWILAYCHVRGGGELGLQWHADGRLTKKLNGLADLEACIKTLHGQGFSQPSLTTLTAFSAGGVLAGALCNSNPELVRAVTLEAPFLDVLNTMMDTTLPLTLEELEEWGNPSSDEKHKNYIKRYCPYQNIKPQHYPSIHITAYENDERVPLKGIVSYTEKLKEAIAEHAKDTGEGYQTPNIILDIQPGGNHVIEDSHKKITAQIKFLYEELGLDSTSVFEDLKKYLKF
Tb MetRS conf: Trypanosoma brucei MetRS inhibition confirmed; shares compounds with Tb MetRS inh; T. brucei MetRS enzyme, luminescence (ATP depletion); inhibition, % at 11.9 µM; 1,400 tested, 93% active; AID 624412; in the data active = inhibition above about 7%
Jurkat cytotox: kills Jurkat cells in T. brucei MetRS counterscreen. shares compounds with Tb MetRS inh. Jurkat cells viability, ATP luminescence. inhibition, % at 8.3 µM. 1,400 tested, 12% active; in the data active = inhibition above about 15%;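 note: 0% = vehicle and 100% = reference inhibitor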
TbMetRS FP orth: inhibits T. brucei methionyl tRNA synthetase in orthogonal FP test; purified T. brucei MetRS, fluorescence polarization; AID 651607; shares compounds with Tb MetRS inh; inhibition, % at 11.9 µM; 1,400 tested, 44% active; in the data active = inhibition above about 17%;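 note: 0% = vehicle wells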
An asterisk follows results filed as active; x = not tested or not shown. Only some compounds are listed: those with a hit (about 1.8% of all), similar ones and a draw of the others.

SMILES	MT1-MMP act inh	E coli Lon inh	SKN-1 inh	Tb MetRS inh	iPSC survival up	PREPL inh	Tb MetRS conf	Jurkat cytotox	TbMetRS FP orth
COc1cc(Cn2c3ccc(NC(=S)NCc4ccc(C)cc4)cc3c(=O)n2C)ccc1F	-1	-6	-2	7.9*	0	x	28*	1	16
O=C(CCN1CCOCC1)NNC(=O)Nc1cccc([N+](=O)[O-])c1	4	-6	-1	0	0	3	x	x	x
O=C(COc1ccc([N+](=O)[O-])cc1)NNC(=O)Nc1ccc([N+](=O)[O-])cc1	2	0	-5	0	0	6	x	x	x
O=C(NCc1nc2ccccc2[nH]1)C1=C[C@H](c2ccc(C(F)(F)F)cc2)C[C@H](OCc2ccc(CO)cc2)O1	6	-4	0	18*	-2	-1	49*	-3	30*
CCCc1c(NC(=O)Nc2ccc(F)cc2)cnn1-c1ccccc1	10	-2	-10	7.1*	1	19	17*	-7	8
CCOCCCNc1ncnc2c1[nH]c1ccccc12	0	-2	1	55*	-1	-14	76*	13	52*
Cn1c(NCc2cccc(Br)c2)nc2ccccc21	3	-2	0	40*	-1	11	53*	8	29*
COc1cccc(NC(=O)CSCC(=O)Nc2ccccc2)c1	2	1	6	6.1*	-2	-9	18*	-8	2
O=C(NC1CCCC1)C(c1ccccc1)n1c(-c2cccc3ccccc23)nc2ccccc21 (centres undefined)	-9	x	-1	0	x	x	x	x	x
Cc1ccccc1NC(=O)c1ccc(C)c(S(=O)(=O)Nc2ccccn2)c1	0	-9	-7	-1	0	30	x	x	x
NNC(=O)CSc1nc(-c2ccccc2)cn1-c1ccccc1	5	6	5	7.2*	0	22	3	-2	1
Cc1cc2c(=O)n(CC(=O)N3CCN(c4ccc(F)cc4)CC3)cnc2s1	-1	2	-10	-2	-2	-7	x	x	x
O=C(Nc1cccc2ccccc12)/C(=C/c1ccc([N+](=O)[O-])cc1)NC(=O)c1ccccc1	4	0	14	0	-1	7	x	x	x
Nc1nc2nonc2nc1N1CCCCC1	-3	1	0	7.1*	-2	-1	13*	3	3
O=C(Nc1ccc(Cl)cc1)N(Cc1nc2ccccc2c(=O)[nH]1)Cc1cccs1	-5	6	-1	9.8*	3	-25	38*	3	19*
O=C(Cc1ccc(Br)cc1)NNC(=O)Nc1ccc(Cl)cc1	0	-12	-3	17*	-2	14	24*	5	17*
C#Cc1ccc([C@H]2C=C(C(=O)NCc3nc4ccccc4[nH]3)O[C@@H](OCC)[C@@H]2CCCO)cc1	3	-7	7	12*	-2	-4	36*	3	17*
CC(=O)NN1C(=O)c2ccc3c4c(ccc(c24)C1=O)C(=O)N(NC(C)=O)C3=O	1	3	-13	-1	-1	14	x	x	x
NS(=O)(=O)c1ccc(CCNC(=O)c2cc(-c3cc(Cl)ccc3O)n[nH]2)cc1	2	-8	-3	32*	-1	-2	38*	14	36*
CN(C)C(CNC(=O)c1sc2ccccc2c1Cl)c1ccco1 (centres undefined)	2	-1	-9	0	-4	x	x	x	x
CN(c1ccc([N+](=O)[O-])cc1/C=N/NC(=O)COc1ccccc1)C1CCCCC1	1	-2	-1	0	2	8	x	x	x
